Results of several laboratories.
Lines come from different studies, so protocols differ.
CSNK1A1/CRBN: Cereblon/Casein kinase I alpha (CSNK1A1/CRBN, Homo sapiens, UniProt P48729+Q96SW2)
HTR1E: 5-hydroxytryptamine receptor 1E (HTR1E, Homo sapiens, UniProt P28566)
AVPR2: Vasopressin V2 receptor (AVPR2, Homo sapiens, UniProt P30518)
APC: Adenomatous polyposis coli protein (APC, Homo sapiens, UniProt P25054)
Palmitoyl-protein thioesterase 1: Palmitoyl-protein thioesterase 1 (Homo sapiens, UniProt P50897)

The Kd of `COC(=O)[C@]12CCC(C)(C)C[C@H]1[C@H]1C(=O)C=C3[C@@]4(C)C=C(C#N)C(=O)C(C)(C)[C@@H]4CC[C@@]3(C)[C@]1(C)CC2` is reported as 79000 nM (Epidermal growth factor receptor (EGFR, Homo sapiens, UniProt P00533); binding; MST).
The Ki of `N=C(N)NCCC[C@H](NC(=O)[C@@H](NC(=O)[C@H](Cc1cscn1)NC(=O)CCc1ccccc1)C1CCCCC1)C(=O)c1nc2ccccc2s1` is reported as ~5 nM (Transmembrane protease serine 6 (Homo sapiens, UniProt Q8IU80); cell-free assay).
`Cc1ccc(CNc2cccc3c2CN(C)N(C2CCC(=O)NC2=O)C3=O)cc1` (stereo not drawn) gave a DC50 of 970 nM (CSNK1A1/CRBN; protein level; degrader; luciferase).
`Cc1cc(C(C)(C)C)c(O)c(C)c1CC1=NCCN1` gave an EC50 of 516 nM (HTR1E; G protein activation; agonist; BRET).
The EC50 of `CC1=NN(/C(=N/c2nnc(C)s2)Nc2ccc(C)c(C)c2)C(c2ccc(F)c(F)c2)S1` (stereo not drawn) is reported as > 50000 nM (AVPR2; cAMP; positive allosteric modulator).
`COc1cccc(C(=O)N[C@@H](CCC(=O)O)C(=O)N[C@@H](Cc2ccc3ccccc3c2)C(=O)N[C@@H](CC(C)C)C(=O)NC2CC2c2ccccc2)c1` (stereo partly drawn) has an IC50 of 38900 nM (APC; ligand displacement; FP).
The Kd of `CCCCCCCC/C=C\CCCCCCCC(=O)O` is reported as 13100 nM (Myoglobin (MB, Homo sapiens, UniProt P02144, K46M); binding; absorbance).
For `Cc1cc(C(=O)N[C@@H](CCC(=O)O)C(=O)N[C@@H](Cc2ccc3ccccc3c2)C(=O)N[C@@H](CC(C)C)C(=O)NC2CC2c2ccccc2)ccn1` (stereo partly drawn), the IC50 was 40700 nM (APC; ligand displacement; FP).
The Kd of `OC(c1cc(C(F)(F)F)nc2c(C(F)(F)F)cccc12)C1CCCCN1` (stereo not drawn) is reported as 226 nM (Palmitoyl-protein thioesterase 1; binding; MST).
The Kd of `Cc1nc2n(c(=O)c1CCN1CCC(c3noc4cc(F)ccc34)CC1)CCCC2O` (stereo not drawn) is reported as 12800 nM (RNA cytidine acetyltransferase (Homo sapiens, UniProt Q9H0A0); binding; ITC).
With `CSc1nccc(C(=O)N[C@@H](CCC(=O)O)C(=O)N[C@@H](Cc2ccc3ccccc3c2)C(=O)N[C@@H](CC(C)C)C(=O)N[C@@H]2C[C@H]2c2ccccc2)n1` the Kd was 380 nM (APC; binding; SPR).
`O=C1c2ccccc2S(=O)(=O)N1CCCCN1CCN(c2ncccn2)CC1` has an EC50 of 628 nM (HTR1E; G protein activation; agonist; BRET).
For `CC(C)C[C@H](NC(=O)[C@H](CC1CC1)NC(=O)[C@H](CCC(=O)O)NC(=O)c1ccncn1)C(=O)NC1CC1c1ccccc1` (stereo partly drawn), the Kd was 32000 nM (APC; binding; SPR).
`CC1=NN(/C(=N\c2ccc(C(F)(F)F)cc2)Nc2nnc(C)s2)C(c2ccc(C)cc2)S1` (stereo not drawn) has an EC50 of 16600 nM (AVPR2; cAMP; positive allosteric modulator).
The EC50 of `CN(C)c1ncnc2c1ncn2[C@@H]1O[C@H](CO)[C@@H](O)[C@H]1O` is reported as 4000 nM (Adenosine receptor A3 (ADORA3, Homo sapiens, UniProt P0DMS8, L264A); G protein activation; agonist).
`CN1CCN(Cc2ccc(CNc3cccc4c3CN(C)N(C3CCC(=O)NC3=O)C4=O)cc2)CC1` (stereo not drawn) has a DC50 of 92 nM (CSNK1A1/CRBN; protein level; degrader; luciferase).
With `CC1=NN(/C(=N/c2nnc(C)s2)Nc2ccc(C)c(C)c2)C(c2ccc(C(C)(C)C)cc2)S1` (stereo not drawn) the EC50 was > 50000 nM (AVPR2; cAMP; positive allosteric modulator).
For `CCN(CC)Cc1cc(Nc2ccnc3cc(Cl)ccc23)ccc1O`, the Kd was 76 nM (Palmitoyl-protein thioesterase 1; binding; MST).
`CC(C)C[C@H](NC(=O)[C@H](Cc1ccc2ccccc2c1)NC(=O)[C@H](CCC(=O)O)NC(=O)c1ccncn1)C(=O)NC1CC1c1ccccc1` (stereo partly drawn) gave a Kd of 2300 nM (APC; binding; SPR).
For `CC1=NN(/C(=N/c2nnc(C)s2)Nc2ccc(C)c(C)c2)C(c2ccc(F)cc2)S1` (stereo not drawn), the EC50 was > 50000 nM (AVPR2; cAMP; positive allosteric modulator).
With `COc1ccc(CC2NCCc3c2[nH]c2ccc(C)cc32)c(Cl)c1OC` (stereo not drawn) the EC50 was 2430 nM (HTR1E; G protein activation; agonist; BRET).
The IC50 of `CC(C)C[C@H](NC(=O)[C@H](Cc1ccc2ccccc2c1)NC(=O)[C@H](CCC(=O)O)NC(=O)c1cccc(Br)c1)C(=O)NC1CC1c1ccccc1` (stereo partly drawn) is reported as 11200 nM (APC; ligand displacement; FP).
The EC50 of `CCN1CCC[C@H]1CNC(=O)c1c(O)c(Cl)cc(Cl)c1OC` is reported as 490 nM (HTR1E; G protein activation; agonist; BRET).
The EC50 of `CC1=NN(/C(=N/c2nnc(C)s2)Nc2ccc(C)c(C)c2)C(c2cc(F)c(F)c(F)c2F)S1` (stereo not drawn) is reported as > 50000 nM (AVPR2; cAMP; positive allosteric modulator).
`CN1CCc2cc(Cl)c(O)cc2[C@@H](c2ccccc2)C1` gave an EC50 of 3900 nM (HTR1E; G protein activation; agonist; BRET).
The EC50 of `CC1=NN(/C(=N/c2nnc(C)s2)Nc2ccc(C)c(C)c2)C(c2ccc(C(F)(F)F)cc2)S1` (stereo not drawn) is reported as > 50000 nM (AVPR2; cAMP; positive allosteric modulator).
With `C=C[C@H]1C[N@@]2CC[C@H]1C[C@H]2[C@H](O)c1ccnc2ccc(OC)cc12` the Kd was 256 nM (Palmitoyl-protein thioesterase 1; binding; MST).
The EC50 of `Cc1ccc(N/C(=N\c2nnc(C(C)(C)C)s2)N2N=C(C(C)(C)C)SC2c2cc(F)c(F)c(F)c2)cc1C` (stereo not drawn) is reported as > 50000 nM (AVPR2; cAMP; positive allosteric modulator).
With `O=C1c2ccccc2-n2c1nc1ccccc1c2=O` the Kd was 30100 nM (Glutathione S-transferase P (GSTP1, Homo sapiens, UniProt P09211); binding).
`CSc1ncc(Br)c(C(=O)N[C@@H](CCC(=O)O)C(=O)N[C@@H](Cc2ccc3ccccc3c2)C(=O)N[C@@H](CC(C)C)C(=O)NC2CC2c2ccccc2)n1` (stereo partly drawn) has a Kd of 580 nM (APC; binding; SPR).
For `CC1=NN(/C(=N/c2nnc(C)s2)Nc2ccc(C)c(C)c2)C(c2cccnc2)S1` (stereo not drawn), the EC50 was > 50000 nM (AVPR2; cAMP; positive allosteric modulator).
`CN(C)CCCN1c2ccccc2Sc2ccc(Cl)cc21` gave an EC50 of 2080 nM (HTR1E; G protein activation; agonist; BRET).
The EC50 of `CC(C)=CCNc1ncnc2c1ncn2[C@@H]1O[C@H](CO)[C@@H](O)[C@H]1O` is reported as 80 nM (Adenosine receptor A3 (ADORA3, Homo sapiens, UniProt P0DMS8, I253Q); G protein activation; agonist).
